Published values collected from several papers.
Target: Vascular endothelial growth factor receptor 2 (KDR, Homo sapiens, UniProt P35968)

SMILES | test | conditions | remaining binding
O=C(NCCCC1CCCCC1)c1ccc(CNC(=O)c2cnn(-c3ccccc3)c2C(F)(F)F)cc1 | cell-free assay, competition with immobilised ligand | 0.1 µM | 97%
CN(C)c1ncc(F)c(-c2cnn3ncccc23)n1 | binding | 1 µM | 75%
O=C(NCCCN1CCOCC1)c1ccc(Nc2ncc(Cl)c(-c3ccc(Cl)s3)n2)cc1 | binding, competition with immobilised ligand | 1 µM | 13%
N#Cc1ccccc1CSc1nnc2c(n1)[nH]c1ccccc12 | binding, competition with immobilised ligand | 10 µM | 95%
FC(F)(F)Oc1cccc(-c2cnc3ccc(-c4ccncc4)nn23)c1 | cell-free assay, competition with immobilised ligand | 5 µM | 18%
COc1cnc(Nc2cccc(S(N)(=O)=O)c2)nc1N1CCN(c2ccccc2)CC1 | binding, competition with immobilised ligand | 1 µM | 83%
O=C(NCCCN1CCOCC1)c1ccc(Nc2nccc(-c3cc4ccccc4s3)n2)cc1 | binding, competition with immobilised ligand | 1 µM | 72%
CN(C)C(=O)Cn1cc(-c2nc(C3(c4ccc(-c5cnc(N)nc5)cc4)CC3)no2)cn1 | cell-free assay, competition with immobilised ligand | 1 µM | 70%
F[C@@H]1CCN(c2nccc(-c3cnn4ncccc34)n2)C1 | binding | 1 µM | 100%
C[C@@H]1CN(c2ccc3ncc(-c4ccc5[nH]nc(C6CC6)c5c4)n3n2)C[C@H](C)O1 | binding, competition with immobilised ligand | 50 nM | 86%
C[C@@H]1CCN(c2nccc(-c3cnn4ncccc34)n2)C1 | binding | 1 µM | 87%
O=C(Nc1c[nH]nc1C(=O)NC1CCNCC1)c1cc(F)cc(F)c1 | binding, competition with immobilised ligand | 1 µM | 93%
COCCOc1nc(-c2ccc(Cl)nc2)nc2c1CN(C(=O)c1ncn3ccccc13)CC2 | cell-free assay, competition with immobilised ligand | 0.1 µM | 100%
c1cncc(-c2cccc(Nc3nccc(NC4CCCCC4)n3)c2)c1 | binding, competition with immobilised ligand | 10 µM | 69%
N[C@@H]1CCN(c2nccc(-c3cnn4ncccc34)n2)C1 | binding | 1 µM | 100%
Cc1cc(-n2nc(Cc3cc(F)cc(C(F)(F)F)c3)nc2C)ccc1C(N)=O | cell-free assay, competition with immobilised ligand | 1 µM | 100%
CN(C)c1nccc(-c2cnc3ncccn23)n1 | binding | 1 µM | 90%
CCN1CCN(Cc2ccc(C(=O)Nc3ccc(C)c(Oc4ccc5c(c4)CC(=O)N5)c3)cc2C(F)(F)F)CC1 | binding, competition with immobilised ligand | 1 µM | 100%
CCCOc1ccc([C@@H]2[C@@H](C(=O)O)[C@H](c3ccc4c(c3)OCO4)CN2CC(=O)Nc2c(CC)cccc2CC)cc1 | cell-free assay, competition with immobilised ligand | 1 µM | 72%
C=CC(=O)N1CCC(C(=O)NCC(=O)N2CCN(c3nc(-c4cnc(N)nc4C(F)F)nc(N4CCOCC4)n3)CC2)CC1 | binding, competition with immobilised ligand | 1 µM | 81%
COC(=O)Nc1nc2ccc(C(=O)c3ccccc3)cc2[nH]1 | cell-free assay, competition with immobilised ligand | 10 µM | 30%
CC(C)CC(=O)N1CCc2nc(-c3ccc(Br)cc3)nc(N(C)Cc3ccccc3)c2C1 | cell-free assay, competition with immobilised ligand | 0.1 µM | 100%
O=C(c1ccc(Nc2ncc(Cl)c(-c3cc4ccccc4s3)n2)cc1)N1CCC(N2CCCC2)CC1 | binding, competition with immobilised ligand | 1 µM | 12%
CC1CCCN1c1nccc(-c2cnn3ncccc23)n1 (stereo not shown) | binding | 1 µM | 100%
O=C(NCc1ncc(C(F)(F)F)cc1Cl)c1ccc2c(c1)C1(CCS(=O)(=O)CC1)[C@H](C1CC1)N2S(=O)(=O)c1ccc(F)cc1 | cell-free assay, competition with immobilised ligand | 1 µM | 83%
